Shown are actives, neighbours in structure and some others; about 1.9% of the full set was active somewhere.
NR2E3 ag-1: activates human photoreceptor nuclear receptor NR2E3; GST-NR2E3/biotin-RetCOR TR-FRET, 1536-well; inhibition of corepressor binding, % at 4.78 µM; hit rate 0.12% among 320,000; AID 2300;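 active = percent inhibition above the cutoff of mean plus 3 SD of all tested compounds, set per screening campaign, cut at about 20% in these data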
Target sequence (Q9Y5X4 whole entry, looked up): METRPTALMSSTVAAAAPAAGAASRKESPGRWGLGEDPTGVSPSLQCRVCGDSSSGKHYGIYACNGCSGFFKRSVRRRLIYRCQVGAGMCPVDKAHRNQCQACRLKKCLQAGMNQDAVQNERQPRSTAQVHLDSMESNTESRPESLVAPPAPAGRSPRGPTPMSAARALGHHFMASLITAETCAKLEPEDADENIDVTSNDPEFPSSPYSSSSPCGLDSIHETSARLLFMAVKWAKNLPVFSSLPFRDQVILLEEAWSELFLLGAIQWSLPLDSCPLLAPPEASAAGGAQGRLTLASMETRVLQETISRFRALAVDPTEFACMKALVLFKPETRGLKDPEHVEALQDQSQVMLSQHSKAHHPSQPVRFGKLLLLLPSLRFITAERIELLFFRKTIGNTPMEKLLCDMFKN
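Format: 1536-well format; test system: GST-NR2E3 and biotin-RetCOR proteins; read-out basis: percent inhibition of TR-FRET ratio; timing: 5 h incubation at 4 °C; detection: time-resolved FRET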
NR2E3 ag-2: agonists of human NR2E3 nuclear receptor | CHO-S Gal4-NCOR/VP16-NR2E3 two-hybrid, luciferase | inhibition of corepressor binding, % at 3.98 µM | hit rate 0.35% among 360,000;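 active = inhibition above the mean of all tested compounds plus 3 SD, cut at about 70% in these data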;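 also: higher means lower luciferase signal from less NR2E3 corepressor binding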
Rev-erbA mod: modulators of human Rev-erb alpha DNA binding | P20393 | Rev-erbα–FITC-DNA binding, fluorescence polarization, 90 min | activity, % at 10 µM | hit rate 0.79% among 370,000 | AID 1259318;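 active = activity above about 14%, limit read from the data; passing the limit was not always enough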
SKN-1 inh: C. elegans SKN-1 inhibition; C. elegans VP596 Pgst-4::GFP/RFP ratio, acrylamide-induced, 24 h; hit rate 0.49% among 360,000; inhibition, % at 21.8 µM;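 active = interference check ratio from 0.5 to 1.5 plus GFP to RFP signal ratio inhibition reaching or exceeding a fixed threshold, cut at about 30% in these data, passing the limit was not always enough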
MT1-MMP act inh: MT1-MMP (human) activation inhibition; hit rate 0.061% among 360,000; P50281; HT1080 RFP-PRO-GFP cells, GFP/RFP ratio fluorescence, overnight; percent of plate control window, DMSO zero; GFP/RFP ratio change, % at 20 µM; AID 651647;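 active = GFP/RFP ratio change of at least 30% with cell ATP level not reduced by more than half and red fluorescence within 50% of control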
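Assay system: RFP-PRO-GFP reporter HT1080 cells; read-out basis: GFP/RFP fluorescence ratio; benchmarks: DMSO wells and RFP-L50D-GFP cells; doses: 20 µM single dose, 1% DMSO; schedule: overnight cell settling, then overnight compound exposure, 37 °C, 5% CO2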
PG9 Ab binder: binds the HIV-1 gp120 antibody PG9. AID 624416. TR-FRET gp120-PG9 antibody binding. inhibition, % at 6.7 µM. hit rate 0.43% among 360,000; in the data active = inhibition above about 8.5%
NR2E3 agonist cf: confirmation of human NR2E3 nuclear receptor agonists. cell-free NR2E3 corepressor release, TR-FRET, 5 h. shares compounds with NR2E3 ag-1. hit rate 39% among 360. activation (reported as inhibition), % at 3.98 µM; in the data active = activation above about 20%
PPARg-NCOR2 ctr: PPARg-NCOR2 interaction agonism, NR2E3 counter-screen; shares compounds with NR2E3 ag-1; TR-FRET PPARg-NCOR2 coregulator interaction, biochemical; inhibition, % at 3.98 µM; hit rate 45% among 360; in the data active = inhibition above about 20%
A number is an active result.

Screening O=C1COc2ccc(C(=O)COC(=O)Cc3c(F)cccc3Cl)cc2N1 returned NR2E3 ag-2 inactive, Rev-erbA mod inactive, SKN-1 inh inactive, MT1-MMP act inh inactive and PG9 Ab binder inactive.
COC(=O)[C@]12C[C@H](CC(=O)N3CCOCC3)C(=O)N(CCc3ccc(OC)c(OC)c3)C1=C[C@H](C(C)(C)C)O[C@@H]2C was read as Rev-erbA mod inactive and PG9 Ab binder inactive.
`CCC(CNc1cc(OC)cc2cccnc12)NC1CCCCC1` (stereo not given) gave NR2E3 ag-1 20.9, NR2E3 ag-2 inactive, Rev-erbA mod inactive, SKN-1 inh inactive, MT1-MMP act inh inactive, PG9 Ab binder inactive, NR2E3 agonist cf inactive and PPARg-NCOR2 ctr inactive.
Cc1cc(C)c(C(=O)/C=C/C=C/c2ccccc2)c(=O)[nH]1 was read as NR2E3 ag-1 inactive, NR2E3 ag-2 inactive, Rev-erbA mod inactive, SKN-1 inh inactive, MT1-MMP act inh inactive and PG9 Ab binder inactive.
`C1=C(CCNc2nnnn2-c2ccccc2)CCCC1` gave NR2E3 ag-1 inactive, NR2E3 ag-2 inactive, Rev-erbA mod inactive, SKN-1 inh inactive, MT1-MMP act inh inactive and PG9 Ab binder inactive.
`Nc1ccc2nc(-c3ccc(-c4nc5ccc(N)cc5[nH]4)cc3)[nH]c2c1` gave NR2E3 ag-1 23.6, Rev-erbA mod inactive, PG9 Ab binder inactive, NR2E3 agonist cf inactive and PPARg-NCOR2 ctr inactive.
C=CCn1c(SCC(=O)Nc2cccc(S(N)(=O)=O)c2)nnc1C1CCCCC1 was read as NR2E3 ag-1 41.9, NR2E3 ag-2 inactive, Rev-erbA mod inactive, SKN-1 inh inactive, MT1-MMP act inh inactive, PG9 Ab binder inactive, NR2E3 agonist cf inactive and PPARg-NCOR2 ctr inactive.
Screening O=C(C1=C(O)C(=O)N(Cc2ccco2)C1c1ccccc1)c1cccs1 (stereo not given) returned NR2E3 ag-1 20.2, NR2E3 ag-2 inactive, Rev-erbA mod inactive, SKN-1 inh inactive, MT1-MMP act inh inactive, PG9 Ab binder inactive, NR2E3 agonist cf inactive and PPARg-NCOR2 ctr inactive.
Screening c1ccc2c(c1)-c1cccc3c1c-2cc1ccccc13 returned NR2E3 ag-1 24.8, NR2E3 agonist cf inactive and PPARg-NCOR2 ctr inactive.
`C=CCN1C(=O)[C@H](CC(=O)NCc2ccccc2)[C@@]2(C(=O)OCC)CCCC=C12` gave Rev-erbA mod inactive.
For COc1ccc(C(=O)Nc2ccc(Oc3nc(C)nc4sc(-c5ccccc5)cc34)cc2)cc1OC the results were NR2E3 ag-1 inactive, NR2E3 ag-2 inactive, Rev-erbA mod inactive, SKN-1 inh inactive, MT1-MMP act inh inactive and PG9 Ab binder inactive.
`O=C(NCc1ccco1)c1ccc(Cn2c(=O)c3ccccc3n(Cc3cccc(Cl)c3)c2=O)cc1` gave NR2E3 ag-1 inactive, NR2E3 ag-2 inactive, Rev-erbA mod inactive, SKN-1 inh inactive, MT1-MMP act inh inactive and PG9 Ab binder inactive.
COc1cc(Br)c(C(=O)c2nccc3cc(OC)c(OC)cc23)cc1OC was read as NR2E3 ag-1 27.9, NR2E3 ag-2 inactive, Rev-erbA mod inactive, SKN-1 inh inactive, MT1-MMP act inh inactive, PG9 Ab binder inactive, NR2E3 agonist cf 24.0 and PPARg-NCOR2 ctr inactive.
CN(C(=O)c1ccc(NC(=O)Cc2ccc(NC(=O)C3CCN(C(=O)c4ccccc4)CC3)cc2)cc1)C1CC1 was read as NR2E3 ag-1 20.8, NR2E3 ag-2 inactive, Rev-erbA mod inactive, SKN-1 inh inactive, MT1-MMP act inh inactive, PG9 Ab binder inactive, NR2E3 agonist cf inactive and PPARg-NCOR2 ctr inactive.
O=C(O)c1ccc2c(c1)C1C=CCC1C(c1ccncc1)N2 (stereo not given) was read as NR2E3 ag-1 22.8, NR2E3 ag-2 inactive, Rev-erbA mod inactive, SKN-1 inh inactive, MT1-MMP act inh inactive, PG9 Ab binder inactive, NR2E3 agonist cf inactive and PPARg-NCOR2 ctr inactive.
`Fc1ccc(NCc2nnc(SCc3nnc(-c4ccccc4)o3)n2CC2CCCO2)cc1` (stereo not given) gave NR2E3 ag-1 35.6, NR2E3 ag-2 inactive, Rev-erbA mod inactive, SKN-1 inh inactive, MT1-MMP act inh inactive, PG9 Ab binder inactive, NR2E3 agonist cf inactive and PPARg-NCOR2 ctr inactive.
Screening COC(=O)C1=C(C)N(Cc2ccccc2C(F)(F)F)C(=NCc2cc(OC)c(OC)c(OC)c2)NC1c1cccc(Cl)c1 (stereo not given) returned Rev-erbA mod inactive and PG9 Ab binder inactive.
`Cc1ccc(C(=O)C2=C(O)C(=O)N(Cc3ccccc3)C2c2cccnc2)o1` (stereo not given) gave NR2E3 ag-1 39.8, NR2E3 ag-2 inactive, Rev-erbA mod inactive, SKN-1 inh inactive, MT1-MMP act inh inactive, NR2E3 agonist cf inactive and PPARg-NCOR2 ctr inactive.
For CCOC(=O)C1Nc2ccc(C(=O)O)cc2C2C=CCC12 (stereo not given) the results were NR2E3 ag-1 29.6, NR2E3 ag-2 inactive, Rev-erbA mod inactive, SKN-1 inh inactive, MT1-MMP act inh inactive, PG9 Ab binder inactive, NR2E3 agonist cf inactive and PPARg-NCOR2 ctr inactive.
`O=C1c2ccccc2C(=O)N1CCc1nc(-c2ccncc2)no1` gave NR2E3 ag-1 inactive, NR2E3 ag-2 inactive, Rev-erbA mod inactive, SKN-1 inh inactive, MT1-MMP act inh inactive and PG9 Ab binder inactive.
For C[C@@H](NC(=O)c1ncn2c1c(=O)[nH]c1cccnc12)c1ccccc1 the results were NR2E3 ag-2 inactive, Rev-erbA mod inactive, SKN-1 inh inactive, MT1-MMP act inh inactive and PG9 Ab binder inactive.
For NC(=O)OC[C@@H]1[C@H](NC(=O)/C(=N\OCC(=O)O)c2csc(N)n2)C(=O)N1S(=O)(=O)O the results were Rev-erbA mod inactive.
`CCCCNC(=O)C(NC(=O)Cc1cc(OC)cc(OC)c1)C(=O)c1ccccc1` (stereo not given) gave Rev-erbA mod inactive, SKN-1 inh inactive, MT1-MMP act inh inactive and PG9 Ab binder inactive.
For CCOc1ccc(C2C(C#N)=C(N)SC(N)=C2C#N)c(OCC)c1 the results were NR2E3 ag-1 inactive, NR2E3 ag-2 inactive, Rev-erbA mod inactive, SKN-1 inh inactive, MT1-MMP act inh inactive and PG9 Ab binder inactive.
`CC1NC(=O)NC1CCCCCC(=O)Nc1ccc(F)cc1` (stereo not given) gave NR2E3 ag-1 85.6, NR2E3 ag-2 inactive, Rev-erbA mod inactive, SKN-1 inh inactive, MT1-MMP act inh inactive, PG9 Ab binder inactive, NR2E3 agonist cf 89.3 and PPARg-NCOR2 ctr 90.4.
Screening CC(C)(C)c1cc(=O)n(-c2ccccc2)[nH]1 returned NR2E3 ag-1 29.3, NR2E3 ag-2 inactive, Rev-erbA mod inactive, SKN-1 inh inactive, MT1-MMP act inh inactive, PG9 Ab binder inactive, NR2E3 agonist cf inactive and PPARg-NCOR2 ctr inactive.
